Screening data deposited in PubChem by several laboratories.
H69AR growth 86K = proliferation blockers of H69AR lung cancer cells, primary screen, cell-based, human, 86K library. H69AR lung tumor viability, ATP luminescence, 72 h; stronger effect = lower value. viability, % at 10 µM. AID 598, 2007. 85,000 compounds, 6% hits;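 active = viability at or below 40%; inactive = viability above 40%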;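 note: multidrug resistant small cell line overexpressing MRP-1 efflux transporter; 100% = mean luminescence of untreated control wells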
Jurkat tox 60K = cytotoxicity toward Jurkat T cells, primary screen, cytotoxicity control, cell-based, Jurkat E6.1, 60K MLSMR library. inhibition, % at 4 µM. 56,000 compounds, 1.2% hits. Jurkat E6.1 viability, ATP luminescence, 48 h;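 active = inhibition above the mean inhibition of all tested compounds plus 3 SD, cut at about 28% in these data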
PTK2B oligo ant = antagonists of Pyk2 self-association, primary screen, Q293 cells, FERM NanoBiT luminescence, HTS. stronger effect = lower value. z-score (the deposit names both 25 µM and 10 µM). Protein-tyrosine kinase 2-beta (Homo sapiens), Q14289. 99,000 compounds, 0.83% hits;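 active = Z-score of -3 or lower, scaled per plate to the spread of control and sample wells; inactive = z-score above -3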;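 note: negative z-score means lost luminescence so less FERM oligomerization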
Fibroblast inh = antiproliferative effect on LL 47 fibroblasts – human, LL 47 cells, CellTiter-Glo luminescence, primary screen; LL 47 human lung fibroblast viability, ATP luminescence; stronger effect = lower value; viability, % at 10 µM; 85,000 compounds, 1.1% hits;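 active = viability at or below 50% in the single dose screen; inactive = viability above 50%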;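 note: compound exposure lasted 72 h before the ATP readout; 100% = median luminescence of untreated cell-only wells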
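Signal: luminescent ATP detection, CellTiter-Glo; assay system: LL 47 human lung fibroblasts; input: 1,150 cells/well; incubation: overnight cell rest, 72 h compound treatment at 37 °C; measure: % viability versus median cells-only luminescence; medium: IMEM growth medium with 15% fetal bovine serum; dosing: compound addition at 0.1% DMSO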
F-actin modifier = modifiers of F-actin cytoskeleton organization, primary screen, imaging, HUVEC, phalloidin staining, high-content imaging; HUVEC TNFa F-actin phalloidin imaging; 91,000 compounds, 0.18% hits; inhibition, % at 2 µM; AID 836, 2007;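 active = inhibition above the batch mean plus 3 SD and confirmed as a hit by visual image inspection, cut at about 30% in these data, passing the limit was not always enough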
HUVEC inhibit = inhibitors of HUVEC proliferation, primary screen, cell-based, 384-well | 86,000 compounds, 1.1% hits | AID 648, 2007 | CellTiter-Glo luminescence, 72 h; stronger effect = lower value | viability, % at 10 µM (by protocol);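 active = viability at or below 30%; inactive = viability above 30%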;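 note: 100% = median luminescence of DMSO-only cell control wells on each plate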
* = called active by the depositor; · = no result given. The list is not random: actives were taken first. Their share in the collection is about 6%.

SMILES	H69AR growth 86K	Jurkat tox 60K	PTK2B oligo ant	Fibroblast inh	F-actin modifier	HUVEC inhibit
Cc1[nH]c2ccccc2c1SCCNC(=O)c1ccc(Br)o1	97	·	-1.2	106	-6	77
COc1ccc(/C=N/c2oc(-c3ccccc3)cc2C#N)cc1OC	·	·	-0.1	·	6	·
O=C(CSCc1cccc(Cl)c1)N1CCN(Cc2ccc3c(c2)OCO3)CC1	84	·	0.21	104	·	87
O=C(COC(=O)Cc1cn2ccsc2n1)Nc1nc2ccccc2s1	7.2*	3	-0.07	93	10	96
Nc1nc(-c2ccco2)c(-c2ccco2)s1	97	1	0.06	·	-24	88
Cc1cc(C(=O)Nc2sc3c(c2C#N)CCC(C)C3)cs1 (centres undefined)	19*	4	0.82	110	-6	103
CCCNC(=O)N1CCN(c2nc(C(C)C)c3c(c2C#N)CC(C)(C)OC3)CC1	79	10	·	83	5	60
COCCOC(=O)c1[nH]c2c(c1C)C(=O)CC(c1cc(OC)ccc1OC)C2 (centres undefined)	·	65*	·	·	·	·
Nc1nnnn1/N=C/c1ccc(O)cc1	85	·	0.23	95	-9	83
COC(=O)C1CCN(C(=O)C2CCCCC2)CC1	101	2	0.64	99	6	97
CC(C)CNC(=O)c1cccc(NC(=O)c2ccc(NC(=O)c3ccco3)cc2)c1	28*	1	-0.61	82	-2	75
CCOc1ccc2cc(C#N)c(SCC(=O)N3CCOCC3)nc2c1	52	7	-0.51	98	-7	111
Cc1ccc(C(=O)N2CCN(c3ccc(Cl)cc3)CC2)cc1	99	2	1.3	95	5	116
Cn1nc(-c2ccc(Cl)cc2)c2cc(C(=O)NCC3CCCO3)sc21 (centres undefined)	51	4	·	79	13	76
O=C(c1ccco1)N1CCN(c2nc(C3CC3)nc3c2nnn3Cc2ccccc2Cl)CC1	53	·	-0.91	97	8	87
COC(=O)c1sccc1NS(=O)(=O)c1ccc(OC)cc1	15*	10	-1.2	84	29	70
Cn1c(N/N=C/c2ccccc2)nc2sc3c(c2c1=O)CCC3	·	·	-0.16	·	-1	·
CN1CCN(C(=O)CSc2nc(-c3cccs3)cc(-c3cccs3)c2C#N)CC1	5.4*	11	-0.75	53	·	2.0*
O=C(O)c1cccc(NS(=O)(=O)c2cccc3nsnc23)c1	92	·	0.35	92	2	93
Cc1cccc(NC(=O)CSc2nc3ccccc3c3nc(CCc4c(C)n[nH]c4C)nn23)c1	1.1*	·	-1.6	26*	3	2.0*
CCCCn1c(SCc2nc3ccccc3s2)nc2cc(S(N)(=O)=O)ccc21	16*	·	-1.6	93	·	78
COc1cccc(-c2nc(CS(=O)(=O)CC(=O)Nc3c(C)cccc3C)c(C)o2)c1	14*	-7	·	92	·	79
Cc1nc2ccccc2c2oc(C(=O)NC3CC3)cc12	69	-4	·	99	0	71
CCOC(=O)CNC(=O)C(CC(C)C)NC(=O)C1CCCCC1 (centres undefined)	95	·	0.8	97	2	111
CCOC(=O)Cc1cc(=O)n2[nH]c(-c3ccc(Cl)cc3)cc2n1	95	·	0.9	90	20	73
COc1ccccc1N(C)S(=O)(=O)c1ccc(C(=O)NC2=NCCS2)cc1	81	·	-2.2	105	1	107
COc1cc(C2C(C#N)=C(N)Oc3cc(N)ccc32)cc(OC)c1OC (centres undefined)	29*	·	-0.92	51	-30	52
O=C(NCc1ccccc1)c1noc2c1CCCC2	62	56*	0.09	90	·	91
O=C1C(Cl)=C(N2CCN(Cc3ccccc3)CC2)C(=O)N1c1ccccc1	39*	4	0.9	98	51	93
CC(NC(=O)c1ccc(N(C)C)cc1)C1CC2CCC1C2 (centres undefined)	·	·	0.4	·	2	·
